2 compounds from paper PMC11256359 (Biochemistry, 2024) can be followed below.

Changes are numbered by the printed parent chain.

What all share (format): binding
The target in assay [1] is T1, hOTC (human ornithine transcarbamylase) (Homo sapiens, UniProt P00480).
T1 sequence (P00480 33-354): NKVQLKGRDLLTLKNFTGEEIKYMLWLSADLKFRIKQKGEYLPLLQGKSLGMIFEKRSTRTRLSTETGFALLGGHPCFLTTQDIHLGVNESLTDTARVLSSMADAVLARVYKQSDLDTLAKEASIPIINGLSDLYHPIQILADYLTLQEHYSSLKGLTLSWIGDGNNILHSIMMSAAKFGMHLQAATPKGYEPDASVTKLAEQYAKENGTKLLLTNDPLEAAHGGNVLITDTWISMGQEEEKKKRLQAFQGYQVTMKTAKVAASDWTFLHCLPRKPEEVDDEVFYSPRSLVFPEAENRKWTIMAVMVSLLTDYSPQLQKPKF
In words: thermal shift assay. Conditions: 10 mM L-norvaline with carbamoyl phosphate present; 4 µM enzyme; storage buffer.

In assay [2] the target is T1, hOTC (human ornithine transcarbamylase). Nature of the assay: microscale thermophoresis, label-free. (In general: MST reads how a fluorescent partner responds to local heating, with and without ligand.)
Assay [3] concerns the target T2, hOTC (human ornithine transcarbamylase) (Homo sapiens, UniProt P00480, D263N).
T2 sequence (P00480 33-354 D263N): T1 sequence (P00480 33-354) with D231N
In words: microscale thermophoresis, label-free. In outline: (§1)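 His-tagged human OTC (WT or variants) expressed in BL21(DE3) Tuner cells with pGro7 chaperones and purified by one-step nickel chromatography. Ligand: substrate CP, serially diluted. Protein was diluted to 500 nM in 50 mM HEPES, 150 mM NaCl, 0.05% Tween, 2 mM EDTA, then mixed with CP to 250 nM final. Incubated ≥5 min at room temperature. Kd was measured by label-free MST on intrinsic tryptophan fluorescence.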

For assay [4], the target named is T3, hOTC (human ornithine transcarbamylase) (Homo sapiens, UniProt P00480, C303A).
T3 sequence (P00480 33-354 C303A): T1 sequence (P00480 33-354) with C271A
Nature of the assay: microscale thermophoresis, label-free. In short, it runs like this: as §1

The target of assay [5] is T4, hOTC (human ornithine transcarbamylase) (Homo sapiens, UniProt P00480, D263A).
T4 sequence (P00480 33-354 D263A): T1 sequence (P00480 33-354) with D231A
Nature of the assay: microscale thermophoresis, label-free. In outline:
as §1

Assay [6] deals with T5, hOTC (human ornithine transcarbamylase) (Homo sapiens, UniProt P00480, H302L).
T5 sequence (P00480 33-354 H302L): T1 sequence (P00480 33-354) with H270L
In words: microscale thermophoresis, label-free. In outline: as §1

Assay [7] has as its target T6, hOTC (human ornithine transcarbamylase) (Homo sapiens, UniProt P00480, H107N).
T6 sequence (P00480 33-354 H107N): T1 sequence (P00480 33-354) with H75N
Nature of the assay: microscale thermophoresis, label-free. In short, it runs like this: as §1

On to `CCC[C@H](N)C(=O)O` [NVA, L-norvaline], for which, in assay [1], the “Tm increase relative to CP alone” value is 2 °C.
The Kd is the concentration at which binding is half-saturated. Low values mean a tighter complex, high ones a looser complex. For the compound `NC(=O)OP(=O)(O)O` [CP, carbamoyl phosphate], the equilibrium dissociation constant (Kd) in assay [2] stood at 230 nM; in assay [3], 320 nM; in assay [4] it was 190 nM; in assay [5] it was 430 nM; in assay [6], 110000 nM; in assay [7], 25000 nM.
